Source: ChEMBL document CHEMBL1123067, “Evaluation of the brain-specific delivery of radioiodinated (iodophenyl)alkyl-substituted amines coupled to a dihydropyridine carrier” (J Med Chem, 1985)

Assays:
Format in all cases: ADME, organism-based
Rattus norvegicus [1] = experiment: Distribution of radioactivity in liver tissues of Sprague-Dawley rats after 5 min injection by intravenously; value ranges from 1.06-2.71; conditions: in vivo, iv
How it was run: (§1)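 Female Sprague-Dawley rats, 10–12 weeks old (170–200 g), fed ad libitum, under ether anaesthesia. Each received 15.1 μCi of the ¹²⁵I-labelled pyridinium conjugate or 10.6 μCi of the dihydropyridine conjugate by lateral tail vein. Dose was in 20% Me2SO/saline with vitamin E (~5 mg/mL), 0.22-μm filtered. Five rats per time point. Tissue activity was read against injected-solution standards as % injected dose/g.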

Rattus norvegicus [2] = experiment: Distribution of radioactivity in heart tissues of Sprague-Dawley rats after 5 min injection by intravenously; value ranges from 2.36-3.96; conditions: in vivo, iv; how it was run: as §1
Rattus norvegicus [3] = experiment: Distribution of radioactivity in blood tissues of Sprague-Dawley rats after 30 min injection by intravenously; value ranges from 0.35-0.4; conditions: in vivo, iv, 0.5 h
[4] = Brain to blood ratio in Sprague-Dawley rats after 15 min injection by intravenously; conditions: rat, brain and blood, iv
How it was run: (§2)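 Female Sprague-Dawley rats, 10–12 weeks old (170–200 g), fed ad libitum. The ¹²⁵I-labelled agent was dissolved in minimal Me2SO, diluted with saline to a final 20% Me2SO, filtered (0.22 μm), and injected into a lateral tail vein under ether anaesthesia. Tissues were counted against samples of the injected solution and expressed as % injected dose/g (mean, range). Brain/blood ratio is from the means.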

Rattus norvegicus [5] = experiment: Distribution of radioactivity in heart tissues of Sprague-Dawley rats after 30 min injection by intravenously; value ranges from 1.96-2.46; conditions: in vivo, iv, 0.5 h
Rattus norvegicus [6] = experiment: Distribution of radioactivity in kidney tissues of Sprague-Dawley rats after 15 min injection by intravenously; value ranges from 1.42-1.82; conditions: in vivo, iv, 0.25 h; how it was run: as §1
Rattus norvegicus [7] = experiment: Distribution of radioactivity in brain tissues of Sprague-Dawley rats after 30 min injection by intravenously; value ranges from 0.81-1.26; conditions: in vivo, iv, 0.5 h
Rattus norvegicus [8] = experiment: Distribution of radioactivity in kidney tissues of Sprague-Dawley rats after 30 min injection by intravenously; value ranges from 1.14-1.4; conditions: in vivo, iv, 0.5 h; how it was run: as §1
Rattus norvegicus [9] = experiment: Distribution of radioactivity in lung tissues of Sprague-Dawley rats after 30 min injection by intravenously; value ranges from 2.26-2.89; conditions: in vivo, iv, 0.5 h
How it was run: (§3)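 Female Sprague-Dawley rats, 10–12 weeks, 170–200 g, fed ad libitum, five per time point. Agent dissolved in minimal Me2SO, diluted with saline to 20% Me2SO, with vitamin E (~5 mg/mL) added, 0.22-µm filtered. 15.1 or 10.6 µCi (per agent) injected into lateral tail vein under ether. Lungs taken; % injected dose/g against injected-solution standards; mean (range).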

Rattus norvegicus [10] = experiment: Distribution of radioactivity in blood tissues of Sprague-Dawley rats after 5 min injection by intravenously; value ranges from 0.28-0.46; conditions: in vivo, iv
Rattus norvegicus [11] = experiment: Distribution of radioactivity in heart tissues of Sprague-Dawley rats after 15 min injection by intravenously; value ranges from 2.24-2.58; conditions: in vivo, iv, 0.25 h
Rattus norvegicus [12] = experiment: Distribution of radioactivity in kidney tissues of Sprague-Dawley rats after 5 min injection by intravenously; value ranges from 1.64-3.43; conditions: in vivo, iv; how it was run: as §1
Rattus norvegicus [13] = experiment: Distribution of radioactivity in brain tissues of Sprague-Dawley rats after 15 min injection by intravenously; value ranges from 1.05-1.25; conditions: in vivo, iv, 0.25 h
[14] = Brain to blood ratio in Sprague-Dawley rats after 5 min injection by intravenously; conditions: rat, brain and blood, iv; how it was run: as §2
Rattus norvegicus [15] = experiment: Distribution of radioactivity in kidney tissues of Sprague-Dawley rats after 60 min injection by intravenously; value ranges from 0.89-1.19; conditions: in vivo, iv, 1 h; how it was run: as §1
Rattus norvegicus [16] = experiment: Distribution of radioactivity in liver tissues of Sprague-Dawley rats after 60 min injection by intravenously; value ranges from 0.47-1.17; conditions: in vivo, iv, 1 h; how it was run: as §1
[17] = Brain to blood ratio in Sprague-Dawley rats after 30 min injection by intravenously; conditions: rat, brain and blood, iv; how it was run: as §2
[18] = Brain to blood ratio in Sprague-Dawley rats after 60 min injection by intravenously; conditions: rat, brain and blood, iv; how it was run: as §2
Rattus norvegicus [19] = experiment: Distribution of radioactivity in liver tissues of Sprague-Dawley rats after 15 min injection by intravenously; value ranges from 1.23-1.78; conditions: in vivo, iv, 0.25 h; how it was run: as §1
Rattus norvegicus [20] = experiment: Distribution of radioactivity in brain tissues of Sprague-Dawley rats after 5 min injection by intravenously; value ranges from 0.97-2.17; conditions: in vivo, iv
Rattus norvegicus [21] = experiment: Distribution of radioactivity in lung tissues of Sprague-Dawley rats after 15 min injection by intravenously; value ranges from 3.10-3.77; conditions: in vivo, iv, 0.25 h; how it was run: as §3
Rattus norvegicus [22] = experiment: Distribution of radioactivity in blood tissues of Sprague-Dawley rats after 60 min injection by intravenously; value ranges from 0.28-0.37; conditions: in vivo, iv, 1 h
Rattus norvegicus [23] = experiment: Distribution of radioactivity in blood tissues of Sprague-Dawley rats after 15 min injection by intravenously; value ranges from 0.31-0.4; conditions: in vivo, iv, 0.25 h
Rattus norvegicus [24] = experiment: Distribution of radioactivity in lung tissues of Sprague-Dawley rats after 60 min injection by intravenously; value ranges from 2.11-3.79; conditions: in vivo, iv, 1 h; how it was run: as §3
Rattus norvegicus [25] = experiment: Distribution of radioactivity in heart tissues of Sprague-Dawley rats after 60 min injection by intravenously; value ranges from 1.68-2.23; conditions: in vivo, iv, 1 h; how it was run: as §1
Rattus norvegicus [26] = experiment: Distribution of radioactivity in brain tissues of Sprague-Dawley rats after 60 min injection by intravenously; value ranges from 0.76-1.42; conditions: in vivo, iv, 1 h
Rattus norvegicus [27] = experiment: Distribution of radioactivity in lung tissues of Sprague-Dawley rats after 5 min injection by intravenously; value ranges from 3.62-7.08; conditions: in vivo, iv; how it was run: as §3
Rattus norvegicus [28] = experiment: Distribution of radioactivity in liver tissues of Sprague-Dawley rats after 30 min injection by intravenously; value ranges from 1.06-1.29; conditions: in vivo, iv, 0.5 h; how it was run: as §1

Distribution (Rattus norvegicus [1]): 1.65% | Distribution (Rattus norvegicus [2]): 2.86% | Distribution (Rattus norvegicus [3]): 0.38% | Kp at 0.25 h [4]: 3.29 | Distribution (Rattus norvegicus [5]): 2.18% | Distribution (Rattus norvegicus [6]): 1.56% | Distribution (Rattus norvegicus [7]): 1.01% | Distribution (Rattus norvegicus [8]): 1.23% | Distribution (Rattus norvegicus [9]): 2.43% | Distribution (Rattus norvegicus [10]): 0.37% | Distribution (Rattus norvegicus [11]): 2.43% | Distribution (Rattus norvegicus [12]): 2.36% | Distribution (Rattus norvegicus [13]): 1.16% | Kp at 5 min [14]: 3.87 | Distribution (Rattus norvegicus [15]): 1.07% | Distribution (Rattus norvegicus [16]): 0.82% | Kp at 0.5 h [17]: 2.66 | Kp at 1 h [18]: 3.6 | Distribution (Rattus norvegicus [19]): 1.56% | Distribution (Rattus norvegicus [20]): 1.14% | Distribution (Rattus norvegicus [21]): 3.3% | Distribution (Rattus norvegicus [22]): 0.31% | Distribution (Rattus norvegicus [23]): 0.35% | Distribution (Rattus norvegicus [24]): 2.77% | Distribution (Rattus norvegicus [25]): 1.88% | Distribution (Rattus norvegicus [26]): 1.12% | Distribution (Rattus norvegicus [27]): 4.61% | Distribution (Rattus norvegicus [28]): 1.18%
Compound: CN1C=CCC(C(=O)Nc2ccc([125I])cc2)=C1
